Source: ChEMBL document CHEMBL1144823, “Blood-brain barrier penetration by two dermorphin tetrapeptide analogues: role of lipophilicity vs structural flexibility” (J Med Chem, 2008)
Active and inactive are the calls of the source. Where a SMILES comes first, the peptide text is derived from it. [ ]: non-standard residue; d: D form. dNMeA = CN[C@H](C)C(=O)O; Sar = CNCC(=O)O

Legend:
Mu-type opioid receptor [1] = molecular target: Mu-type opioid receptor (Rattus norvegicus, UniProt P33535); assay: Displacement of [3H]naloxone from mu opioid receptor in rat brain membrane; assay type: cell membranes
Chain of Mu-type opioid receptor (Rattus norvegicus, UniProt P33535) (P33535 whole entry): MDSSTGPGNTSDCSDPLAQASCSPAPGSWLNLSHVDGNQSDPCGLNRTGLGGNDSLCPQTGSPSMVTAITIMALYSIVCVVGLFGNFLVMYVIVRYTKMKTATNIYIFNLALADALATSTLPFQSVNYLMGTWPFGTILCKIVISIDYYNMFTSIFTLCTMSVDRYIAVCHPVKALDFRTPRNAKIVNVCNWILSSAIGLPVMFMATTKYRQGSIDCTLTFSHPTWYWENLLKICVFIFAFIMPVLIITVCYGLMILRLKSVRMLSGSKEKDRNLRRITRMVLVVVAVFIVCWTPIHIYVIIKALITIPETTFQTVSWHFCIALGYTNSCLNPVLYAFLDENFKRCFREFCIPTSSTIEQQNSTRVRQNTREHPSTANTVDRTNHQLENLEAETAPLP
Procedure, shortened: (§1)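 Competitive displacement on rat brain membranes: [³H]naloxone for mu sites and [³H]deltorphin II for delta sites, giving IC50 values. Selectivity is expressed as IC50(mu)/IC50(delta).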

[2] = molecular target: Delta-type opioid receptor (Rattus norvegicus, UniProt P33533); assay: Displacement of [3H]deltorphin2 from delta opioid receptor in rat brain membrane; assay type: cell membranes; procedure, shortened: as §1
Chain of Delta-type opioid receptor (Rattus norvegicus, UniProt P33533) (P33533 whole entry): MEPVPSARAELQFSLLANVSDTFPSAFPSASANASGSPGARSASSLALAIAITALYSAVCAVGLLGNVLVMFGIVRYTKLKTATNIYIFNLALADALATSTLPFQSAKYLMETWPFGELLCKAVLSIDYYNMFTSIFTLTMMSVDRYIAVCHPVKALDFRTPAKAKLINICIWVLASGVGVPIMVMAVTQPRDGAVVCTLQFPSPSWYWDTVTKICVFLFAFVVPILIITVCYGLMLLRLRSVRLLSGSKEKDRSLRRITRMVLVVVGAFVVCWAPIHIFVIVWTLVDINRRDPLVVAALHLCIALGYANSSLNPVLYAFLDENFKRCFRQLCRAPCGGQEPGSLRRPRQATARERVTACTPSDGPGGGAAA

[3] = molecular target: Kappa-type opioid receptor (Cavia porcellus) (UniProt P41144); assay: Displacement of [3H]U-69593 from kappa opioid receptor in guinea pig brain membrane at 10 uM; assay type: cell membranes
Chain of Kappa-type opioid receptor (Cavia porcellus) (P41144 whole entry): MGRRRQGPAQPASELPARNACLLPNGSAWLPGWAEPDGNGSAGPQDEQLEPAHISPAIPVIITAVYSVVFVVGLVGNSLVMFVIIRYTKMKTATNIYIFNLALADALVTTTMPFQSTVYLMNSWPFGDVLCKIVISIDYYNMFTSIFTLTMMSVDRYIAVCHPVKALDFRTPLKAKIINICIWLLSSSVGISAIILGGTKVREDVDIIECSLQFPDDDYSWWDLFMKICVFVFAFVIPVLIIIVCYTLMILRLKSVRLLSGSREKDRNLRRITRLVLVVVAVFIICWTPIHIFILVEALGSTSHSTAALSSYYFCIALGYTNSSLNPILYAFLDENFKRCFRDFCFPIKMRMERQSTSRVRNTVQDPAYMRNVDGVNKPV
Procedure, shortened: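 Displacement of [³H]U69,593 from guinea pig brain membrane sites, with test concentrations up to 10 µM.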

Rattus norvegicus = species: Rattus norvegicus; assay: Ratio of IC50 for mu opioid receptor in rat brain to IC50 for delta opioid receptor in rat brain; assay type: tissue-based; procedure, shortened: as §1
Mu-type opioid receptor [4] = molecular target: Mu-type opioid receptor (Cavia porcellus, UniProt P97266); assay: Agonist activity at mu opioid receptor in guinea pig ileum; assay type: functional, tissue-based
Chain of Mu-type opioid receptor (Cavia porcellus, UniProt P97266) (P97266 whole entry): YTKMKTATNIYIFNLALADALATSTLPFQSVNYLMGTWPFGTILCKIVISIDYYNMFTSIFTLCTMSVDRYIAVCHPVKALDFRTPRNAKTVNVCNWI
Procedure, shortened: (§2)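 Isolated guinea pig ileum and mouse vas deferens preparations. A [Leu⁵]enkephalin standard dose–response curve was run for each ileum and vas preparation. Compound IC50 values were normalized to that standard by a published procedure.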

[5] = molecular target: Delta-type opioid receptor (Mus musculus, UniProt P32300); assay: Agonist activity at delta opioid receptor in mouse vas deferens; assay type: functional, tissue-based; procedure, shortened: as §2
Chain of Delta-type opioid receptor (Mus musculus, UniProt P32300) (P32300 whole entry): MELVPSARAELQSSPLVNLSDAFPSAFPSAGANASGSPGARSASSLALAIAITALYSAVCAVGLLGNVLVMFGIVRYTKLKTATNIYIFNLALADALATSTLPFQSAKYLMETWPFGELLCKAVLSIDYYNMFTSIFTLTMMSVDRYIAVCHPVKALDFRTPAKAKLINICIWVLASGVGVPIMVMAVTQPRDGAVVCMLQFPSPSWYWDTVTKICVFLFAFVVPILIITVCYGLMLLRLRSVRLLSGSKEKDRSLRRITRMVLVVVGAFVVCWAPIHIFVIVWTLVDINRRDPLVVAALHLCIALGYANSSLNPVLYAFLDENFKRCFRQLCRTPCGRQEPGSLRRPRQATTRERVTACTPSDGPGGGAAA

Mus musculus [6] = assay: Analgesic activity in C57 mouse at 2 mg/kg, iv after 15 mins by tail flick test; assay type: functional, organism-based; parameters: dose 2 mg/kg
Procedure, shortened: (§3)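 Male C57 mice (20–25 g) housed in groups of five on a 12 h light-dark cycle. Peptide in saline was injected into the tail vein (10 mL/kg total) and flushed with saline; controls received saline. Warm-water (55 °C) tail-flick test, three trials, 15 s cutoff. %MPE = (post − control)/(cutoff − control) × 100, read at baseline, 5, 15, 30, 60 and 120 min. One-way ANOVA at each time point.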

Mus musculus [7] = assay: Analgesic activity in C57 mouse at 2 mg/kg, iv after 5 mins by tail flick test; assay type: functional, organism-based; parameters: dose 2 mg/kg; procedure, shortened: as §3

Structure (SMILES)	IC50 (Mu-type opioid receptor [1]) [µM]	IC50 [2] [µM]	Activity [3]	Ratio IC50 (Rattus norvegicus)	IC50 (Mu-type opioid receptor [4]) [µM]	IC50 [5] [µM]	Activity (Mus musculus [6])	Activity (Mus musculus [7])
C[C@H](C(=O)N[C@@H](Cc1ccccc1)C(=O)N(C)CC(N)=O)N(C)C(=O)[C@@H](N)Cc1ccc(O)cc1 (H-Y[dNMeA]F[Sar]-NH2)	28.1	7.1	inactive	3.96	22	79.7	Active	Active
C[C@H](C(=O)N[C@H]1Cc2ccccc2CN(CC(N)=O)C1=O)N1Cc2cc(O)ccc2C[C@H](N)C1=O	20.8	17.8	inactive	1.17	3.64	30.3	–	–
